# Sampled rows, rich in hits. Any-hit rate of the full collection: about 2%.
# Myeloid diff MLP: promotes myeloid progenitor differentiation; ER-HoxA9 myeloid progenitors, lysozyme-GFP differentiation, flow cytometry; calls only at 10 µM; 1% of 360,000 active; AID 624256;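 active = normalized GFP-positive differentiation at or above the plate's own cutoff, the solvent-only control mean plus 3 SD; inconclusive = no clear call, values can overlap the other calls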;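 note: cells exposed to compound for four days before flow analysis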
# NR2E3 ag-1: activates human photoreceptor nuclear receptor NR2E3; Q9Y5X4; GST-NR2E3/biotin-RetCOR TR-FRET, 1536-well; inhibition of corepressor binding, % at 4.78 µM; 0.12% of 320,000 active;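 active = percent inhibition above the cutoff of mean plus 3 SD of all tested compounds, set per screening campaign, cut at about 20% in these data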;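 note: 0% = DMSO wells and 100% = biotin wells as full block of FRET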
# Target sequence (Q9Y5X4 whole entry, looked up): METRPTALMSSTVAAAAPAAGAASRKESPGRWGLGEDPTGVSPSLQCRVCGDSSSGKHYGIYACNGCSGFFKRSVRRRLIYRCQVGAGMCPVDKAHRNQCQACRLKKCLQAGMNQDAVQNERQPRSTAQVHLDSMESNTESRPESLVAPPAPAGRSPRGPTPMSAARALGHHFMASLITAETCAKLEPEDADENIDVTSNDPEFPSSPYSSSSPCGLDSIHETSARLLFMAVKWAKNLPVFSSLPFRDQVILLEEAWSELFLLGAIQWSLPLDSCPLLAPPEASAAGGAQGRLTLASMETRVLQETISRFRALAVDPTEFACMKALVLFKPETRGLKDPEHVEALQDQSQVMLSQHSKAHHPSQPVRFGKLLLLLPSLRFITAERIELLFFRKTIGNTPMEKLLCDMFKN
#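 Test system – NR2E3–RetCOR corepressor complex · Quantity – NR2E3 fusion 1.35 nM · Buffer or medium – Tris pH 7.5 · Incubation – Compound–protein incubation for 5 h at 4 °C · Technique – TR-FRET, Eu(K)-anti-GST donor, streptavidin-D2 acceptor, ex 340, em 617/671 nm · Evaluation – percent inhibition of 671/617 nm emission ratio versus biotin and DMSO controls · Plate – 1536-well format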
# NR2E3 ag-2: agonists of human NR2E3 nuclear receptor; Q9Y5X4; CHO-S Gal4-NCOR/VP16-NR2E3 two-hybrid, luciferase; inhibition of corepressor binding, % at 3.98 µM; 0.35% of 360,000 active; AID 602229;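 active = inhibition above the mean of all tested compounds plus 3 SD, cut at about 70% in these data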;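 note: 0% = DMSO with NR2E3 transfected cells and 100% = cells lacking NR2E3 construct; higher means lower luciferase signal from less NR2E3 corepressor binding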
# T cell modulator: T cell immune modulation candidate; 2C CD8+ T cell-vesicle binding, flow cytometry; active compounds read low; response (vesicle binding), % at 7 µM; 0.068% of 330,000 active;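 active = response, share of CD8 T cells binding vesicles, and their 90th percentile fluorescence all below set limits, cut at about 80% in these data, passing the limit was not always enough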;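 note: values below 100% mean blocked vesicle binding to the CD8+ T cells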
#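 Incubation: binding step 1.5 h, 37 °C, antibody labelling 20 min, ice; system: murine 2C transgenic CD8+ T lymphocytes; technique: cytometric PE anti-B7-1 and Alexa647 anti-CD8 signals after 1% paraformaldehyde fixation; also added: QL9-charged Drosophila Ld/ICAM-1/B7-1 vesicles; control set: naked versus QL9-loaded vesicles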
# GAA850 FXN act: activators of GAA850 frataxin (FXN) promoter | HEK293 lucGAA850 FXN promoter luciferase reporter, 24 h; percent of 10 µM SAHA response | activation, % at 6 µM | 0.56% of 360,000 active;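 active = activation above the average of all compounds screened plus 3 SD, cutoff fixed separately per campaign, cut at about 7.5% in these data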;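 note: 0% = DMSO wells and 100% = 10 µM SAHA wells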
# GAA30 counter: activates GAA30 frataxin promoter, counter-screen for GAA850 activators; shares compounds with GAA850 FXN act; HEK293 lucGAA30 FXN promoter luciferase, 24 h; DMSO = 0%, 5 µM ipriflavone = 100%; activation, % at 6 µM; 66% of 1,900 active; AID 588350;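 active = mean activation above the mean of solvent-only control wells plus 3 SD, cut at about 22% in these data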;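 note: counterscreen of GAA850 promoter hits where activity marks nonselective or luminescence artifacts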
# GAA850 confirm: confirmation of GAA850 frataxin (FXN) promoter activators | shares compounds with GAA850 FXN act | HEK293 lucGAA850 FXN promoter luciferase reporter, 24 h; 100% = activation by SAHA | activation, % at 6 µM | 86% of 1,900 active | AID 588351;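 active = mean activation above a set limit taken from the primary screen, cut at about 8% in these data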;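 note: 0% = DMSO wells and 100% = 10 µM SAHA wells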
# * hit, by the source's call; i = inactive; ? = inconclusive; nt = no result given; + = active, no number.
SMILES,Myeloid diff MLP,NR2E3 ag-1,NR2E3 ag-2,T cell modulator,GAA850 FXN act,GAA30 counter,GAA850 confirm
O=C(Nc1cccnc1)c1cccc(S(=O)(=O)N2CCc3ccccc32)c1,i,0,6,352,0,nt,nt
CN(C)c1nc(N)c([N+](=O)[O-])c(NCc2ccccc2)n1,i,0,4,119,7.6*,69*,25*
Cc1cccc(NC(=O)NC2CCCCCCC2)c1,i,nt,-117,147,7.6*,102*,36*
COC(=O)[C@]1(C)N[C@H](CN(C)C(=O)Nc2ccc(Cl)cc2)[C@@H]2C(=O)N(Cc3ccccc3)C(=O)[C@@H]21,i,nt,-18,876,18*,24*,13*
CN(CC(=O)Nc1cccc(F)c1)C(=O)CCCN1C(=O)c2cccc3cccc(c23)C1=O,i,0,-18,457,14*,30*,11*
COc1ccc(C2=CC(=O)N(Nc3ccccc3)C2=O)cc1,i,-1,-9,215,8.2*,25*,11*
Cn1c(CNc2ccc(O)cc2)nc2ccccc21,i,-7,-43,198,8.3*,86*,26*
O=C(Cc1nc2ccccc2[nH]c1=O)c1ccccc1,+,nt,-82,nt,8.8*,140*,53*
C/C(=N\NC(=O)C(c1ccccc1)c1ccccc1)c1ccc(O)cc1,i,3,-6,360,2,nt,nt
COc1ccc(NC(=O)CCc2nnc3ccc(NCc4ccco4)nn23)cc1OC,?,5,13,486,1,nt,nt
CC1(C(=O)NS(=O)(=O)C2CC2)CCN(C(=O)c2ccccc2OC(F)(F)F)C1 (stereo not given),i,nt,-15,nt,0,nt,nt
CCOc1ccc(NS(=O)(=O)c2ccc(C(=O)N(C)CCc3ccc(OC)c(OC)c3)cc2)cc1,i,-2,30,815,9.7*,27*,15*
CCOc1ccc(C2C(C(=O)c3ccc(C)o3)=C(O)C(=O)N2c2nc(C)c(C(=O)OC)s2)cc1 (stereo not given),?,8,-55,201,7.6*,33*,18*
Cc1cc(C)nc(-n2nc(C)cc2NC(=O)CN2CCCC2)n1,i,-2,-19,194,0,nt,nt
CC(=O)OCC1OC(OC2C[C@]3(C)C(CC(O)C4C([C@](C)(CCC=C(C)C)OC5OC(CO)C(O)C(O)C5O)CC[C@]43C)[C@@]3(C)CCC(O)C(C)(C)C23)C(O[C@@H]2OC(C)C(O)C(O)C2O)C(O)C1O (stereo not given in full),i,nt,-6,148,2,nt,nt
COc1cc(NC(=O)CCc2nnc3ccc(N4CCOCC4)nn23)cc(OC)c1OC,i,-3,-14,189,2,nt,nt
Cc1ccc(-c2csc(N3CCC(C(N)=O)CC3)n2)cc1,i,3,-115,459,3,nt,nt
COc1ccc(NC(=O)N(C)[C@H]2C[C@H]3c4[nH]c5ccc(-c6ccc(OC)cc6)cc5c4CCN3C[C@H]2[C@H](C)O)cc1,i,nt,-8,nt,1,nt,nt
Cc1ccc(NC(=O)Nc2cccc([N+](=O)[O-])c2)cc1F,i,1,-73,244,2,nt,nt
c1ccc2c(c1)Cn1nnnc1-2,i,3,10,489,2,nt,nt
O=C(C1CCCN(S(=O)(=O)c2cccc3nonc23)C1)N1CCN(c2ccccc2Cl)CC1 (stereo not given),i,0,-7,222,0,nt,nt
COc1cccc(C(=O)Oc2c(CN3CCOCC3)cc(Cl)c3cccnc23)c1,?,-2,12,641,8.2*,16,8.3*
CCC(C)NC(=O)Cn1c(=O)n(-c2ccccc2)c(=O)c2ccc(C(=O)NCc3ccco3)cc21 (stereo not given),i,4,-24,449,-2,nt,nt
COc1cccc(C(=O)NCCN2CCC(n3c(=O)[nH]c4ccccc43)CC2)c1,i,nt,-34,nt,nt,nt,nt
CC1CCCN(c2nc3ccsc3c(=O)s2)C1 (stereo not given),i,-1,-93,587,11*,82*,35*
SMILES,Myeloid diff MLP,NR2E3 ag-1,NR2E3 ag-2,T cell modulator,GAA850 FXN act,GAA30 counter,GAA850 confirm
COc1c(O)ccc(/C=N/NC(=O)c2ccc3c(c2)OCCO3)c1[N+](=O)[O-],i,-1,-82,93,7.7*,71*,19*
CCn1c(=N)n(CC(O)c2ccco2)c2ccccc21 (stereo not given),i,0,14,296,-1,nt,nt
O=C(NCc1ccco1)c1cc(-c2cccs2)on1,i,-1,-75,317,26*,150*,56*
CCN(CC)C(=O)c1cc(-c2ccc(Br)cc2)on1,i,5,-117,273,8.0*,111*,40*
CNc1nc(NCCOc2ccccc2Cl)c2sccc2n1,i,nt,4,nt,9.0*,24*,11*
O=C(c1cnc2c(c1)COc1ccc(Cl)cc1-2)c1ccccc1O,i,2,14,445,0,nt,nt
CC(=O)Nc1ccc(CNc2nc3cc(-c4ccc(F)cc4)sc3c(=O)n2C)cc1,i,nt,-23,nt,1,nt,nt
COc1ccc(C2CC(=O)N(C)c3ccccc3S2)cc1OC (stereo not given),i,1,-8,119,8.4*,122*,45*
CSCCC(C(=O)NC(C)(C)C)n1c(-c2ccc(C)cc2)nc2ccccc21 (stereo not given),i,nt,nt,nt,nt,nt,nt
CCCCC1=CC2=CC(=O)C(C)(OC(=O)CC)C(=O)C2=CN1C1CCCC1 (stereo not given),i,2,24,174,1,nt,nt
CCS(=O)(=O)N1Cc2ccccc2CC1C(=O)Nc1ccc(F)cc1 (stereo not given),i,1,-66,121,3,nt,nt
O=C(Nc1nc2c(s1)CN(Cc1ccccc1)CC2)C1CCC1,i,3,-15,478,0,nt,nt
CCOC(=O)CC1C(=O)NCCN1S(=O)(=O)c1ccc(F)cc1 (stereo not given),i,2,6,164,2,nt,nt
CC1(C(=O)Nc2nc3ccccc3s2)CC1(Br)Br (stereo not given),i,nt,-33,168,11*,103*,36*
CN1CCN(c2ccc(NC(=O)c3cc4ccccc4o3)cc2)CC1,i,1,-183,755,7.7*,138*,39*
Nc1ccc2nc(-c3cc(Cl)c(N)c(Cl)c3)[nH]c2c1,i,-8,-25,306,8.3*,160*,50*
CC(/C=C/c1ccco1)=N/NC(=O)OC(C)(C)C,i,-1,-44,413,8.8*,68*,27*
CC1C(=O)N(Cc2cn(CCC3OCCCO3)nn2)CCS(=O)(=O)N1Cc1ccc(-c2ccc(F)cc2)cc1 (stereo not given),i,nt,2,nt,-1,nt,nt
O=C(CCCCCn1c(=S)[nH]c2cc3c(cc2c1=O)OCO3)N1CCN(c2ccccc2)CC1,i,-1,-13,328,0,nt,nt
CCCCN1C(=O)C(C(=O)OCC)CC2=C1CCCC2=O (stereo not given),i,nt,8,nt,-4,nt,nt

# Screening results as filed in PubChem.
